Laboratory results published in ChEMBL document CHEMBL3351543, “Novel Type of Prodrug Activation through a Long-Range O,N-Acyl Transfer: A Case of Water-Soluble CREB Inhibitor” (ACS Med Chem Lett, 2014).

Tested on: MCF7
Experiment: Growth inhibition of human MCF7 cells after 72 hrs by MTT assay
Type: functional
Conditions: MCF7, 72 h
In short: (§1)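 Cancer cells exposed to compounds for 72 h; growth measured by MTT assay. GI50 is the concentration giving 50% growth inhibition, highest concentration tested 100 μM. Mean ± SD of at least two independent experiments.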

| GI50 [nM] | Compound |
| --- | --- |
| 140 | Cl.NCCCOc1cc2ccccc2cc1C(=O)NCCCOc1cc2ccccc2cc1C(=O)Nc1ccc(Cl)cc1O |
| 1850 | NCCCOc1cc2ccccc2cc1C(=O)Nc1ccc(Cl)cc1O |
| > 100000 | COc1cc2ccccc2cc1C(=O)Nc1ccc(Cl)cc1O |
| 2810 | O=C(Nc1ccc(Cl)cc1)c1cc2ccccc2cc1O |

Tested on: not listed separately
Experiment: Inhibition of CREB (unknown origin) expressed in HEK293T cells assessed as reduction in CREB-mediated gene tanscription after 5 hrs by luciferase reporter gene assay
Type: cell-based
Conditions: Homo sapiens, HEK-293T
In short: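 CREB-Renilla luciferase reporter assay in living HEK 293T cells measuring CREB-mediated gene transcription. Highest concentration tested 50 μM. IC50 given as mean ± SD of at least two independent experiments.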

| Compound | IC50 [nM] |
| --- | --- |
| Cl.NCCCOc1cc2ccccc2cc1C(=O)NCCCOc1cc2ccccc2cc1C(=O)Nc1ccc(Cl)cc1O | 2220 |
| NCCCOc1cc2ccccc2cc1C(=O)Nc1ccc(Cl)cc1O | 26200 |
| COc1cc2ccccc2cc1C(=O)Nc1ccc(Cl)cc1O | > 50000 |
| O=C(Nc1ccc(Cl)cc1)c1cc2ccccc2cc1O | 2290 |

Results, then the molecule that gave them:

| IC50 [nM] | Compound |
| --- | --- |
| 1950 | COc1cc2ccccc2cc1C(=O)Nc1ccc(Cl)cc1OC(=O)c1cc2ccccc2cc1OC |
| 2270 | Cl.NCCCOc1cc2ccccc2cc1C(=O)Nc1ccc(Cl)cc1OC(=O)c1cc2ccccc2cc1OCCCN |

Tested on: not listed separately
Experiment: Drug level in PBS buffer treated with 2-(3-(3-Aminopropoxy)-2-naphthamido)-5-chlorophenyl 3-(3-Aminopropoxy)-2-naphthoate dihydrochloride at room temperature assessed as compound formation
Type: physicochemical
Conditions: not given
In short: (§2)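 Compound incubated in PBS at room temperature at pH 7.40, 6.98, 6.48 or 6.01. Aliquots taken at set times were analysed by RP-HPLC, and percent parent remaining was quantified per chromatogram. Data fitted to first-order kinetics to derive t1/2; mean ± SD of two independent experiments.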

| Drug metabolism | Compound |
| --- | --- |
| metabolite_detected | Cl.NCCCOc1cc2ccccc2cc1C(=O)NCCCOc1cc2ccccc2cc1C(=O)Nc1ccc(Cl)cc1O |

Tested on: HEK-293T
Experiment: Inhibition of CREB in HEK293T cells assessed as reduction in forskolin-induced NR4A2 mRNA expression at 2.5 uM pre-incubated for 1 hrs before forskolin stimulation for 45 mins by RT-PCR method
Type: cell-based
Conditions: Homo sapiens
In short: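 HEK 293T cells pretreated with compounds for 1 h, then forskolin added for a further 45 min. Endogenous NR4A2 mRNA quantified by qRT-PCR as relative level; significance by Student's t test.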

| Compound | fold change (FC) |
| --- | --- |
| Cl.NCCCOc1cc2ccccc2cc1C(=O)NCCCOc1cc2ccccc2cc1C(=O)Nc1ccc(Cl)cc1O | 10 |
| Cl.NCCCOc1cc2ccccc2cc1C(=O)Nc1ccc(Cl)cc1OC(=O)c1cc2ccccc2cc1OCCCN | 10 |

Tested on: not listed separately
Experiment: Half life in PBS buffer at pH 7.4 by RP-HPLC method
Type: ADME
Conditions: not given
In short: as §2

| half-life [h] | Compound |
| --- | --- |
| 0.455 | Cl.NCCCOc1cc2ccccc2cc1C(=O)Nc1ccc(Cl)cc1OC(=O)c1cc2ccccc2cc1OCCCN |

Tested on: A549
Experiment: Growth inhibition of human A549 cells after 72 hrs by MTT assay
Type: functional, cell-based
Conditions: A549, 72 h
In short: as §1

| Compound | IC50 [nM] |
| --- | --- |
| Cl.NCCCOc1cc2ccccc2cc1C(=O)NCCCOc1cc2ccccc2cc1C(=O)Nc1ccc(Cl)cc1O | 290 |
| NCCCOc1cc2ccccc2cc1C(=O)Nc1ccc(Cl)cc1O | 2730 |
| COc1cc2ccccc2cc1C(=O)Nc1ccc(Cl)cc1O | > 100000 |
| O=C(Nc1ccc(Cl)cc1)c1cc2ccccc2cc1O | 2900 |

Results, then the molecule that gave them:

| IC50 [nM] | Compound |
| --- | --- |
| 8780 | COc1cc2ccccc2cc1C(=O)Nc1ccc(Cl)cc1OC(=O)c1cc2ccccc2cc1OC |
| 590 | Cl.NCCCOc1cc2ccccc2cc1C(=O)Nc1ccc(Cl)cc1OC(=O)c1cc2ccccc2cc1OCCCN |

Tested on: not listed separately
Experiment: Half life in PBS buffer at pH 7.4 at 4 degC by RP-HPLC method
Type: ADME
Conditions: not given

| half-life [h] | Compound |
| --- | --- |
| 24 | Cl.NCCCOc1cc2ccccc2cc1C(=O)Nc1ccc(Cl)cc1OC(=O)c1cc2ccccc2cc1OCCCN |

Tested on: not listed separately
Experiment: Aqueous solubility in water
Type: physicochemical
Conditions: not given

| solubility [µg/mL] | Compound |
| --- | --- |
| 120 | Cl.NCCCOc1cc2ccccc2cc1C(=O)NCCCOc1cc2ccccc2cc1C(=O)Nc1ccc(Cl)cc1O |
| < 100 | COc1cc2ccccc2cc1C(=O)Nc1ccc(Cl)cc1OC(=O)c1cc2ccccc2cc1OC |
| > 100000 | Cl.NCCCOc1cc2ccccc2cc1C(=O)Nc1ccc(Cl)cc1OC(=O)c1cc2ccccc2cc1OCCCN |

Tested on: not listed separately
Experiment: Half life in PBS buffer at pH 6.48 by RP-HPLC method
Type: ADME
Conditions: not given
In short: as §2

| half-life [h] | Compound |
| --- | --- |
| 1.91 | Cl.NCCCOc1cc2ccccc2cc1C(=O)Nc1ccc(Cl)cc1OC(=O)c1cc2ccccc2cc1OCCCN |

Tested on: not listed separately
Experiment: Half life in PBS buffer at pH 6.01 by RP-HPLC method
Type: ADME
Conditions: not given
In short: as §2

| half-life [h] | Compound |
| --- | --- |
| 7.46 | Cl.NCCCOc1cc2ccccc2cc1C(=O)Nc1ccc(Cl)cc1OC(=O)c1cc2ccccc2cc1OCCCN |

Molecular target: not listed separately
Experiment: Inhibition of CREB (unknown origin) assessed as reduction in KIX-KID interaction after 20 to 24 hrs by renilla luciferase complementation assay
Parameters: species or system Homo sapiens
Conditions: not given
In short: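 In vitro Renilla luciferase complementation assay of KIX–KID interaction, run at 4 °C. Highest concentration tested 50 μM. IC50 given as mean ± SD of at least two independent experiments.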

| Compound | IC50 [nM] |
| --- | --- |
| Cl.NCCCOc1cc2ccccc2cc1C(=O)NCCCOc1cc2ccccc2cc1C(=O)Nc1ccc(Cl)cc1O | 19700 |
| NCCCOc1cc2ccccc2cc1C(=O)Nc1ccc(Cl)cc1O | > 50000 |
| COc1cc2ccccc2cc1C(=O)Nc1ccc(Cl)cc1O | > 50000 |
| O=C(Nc1ccc(Cl)cc1)c1cc2ccccc2cc1O | 2900 |

Second part, the molecule after the results:

| IC50 [nM] | Compound |
| --- | --- |
| 170 | COc1cc2ccccc2cc1C(=O)Nc1ccc(Cl)cc1OC(=O)c1cc2ccccc2cc1OC |
| 4400 | Cl.NCCCOc1cc2ccccc2cc1C(=O)Nc1ccc(Cl)cc1OC(=O)c1cc2ccccc2cc1OCCCN |

Tested on: MDA-MB-231
Experiment: Growth inhibition of human MDA-MB-231 cells after 72 hrs by MTT assay
Type: functional
Conditions: MDA-MB-231, 72 h
In short: as §1

| Compound | GI50 [nM] |
| --- | --- |
| Cl.NCCCOc1cc2ccccc2cc1C(=O)NCCCOc1cc2ccccc2cc1C(=O)Nc1ccc(Cl)cc1O | 370 |
| NCCCOc1cc2ccccc2cc1C(=O)Nc1ccc(Cl)cc1O | 2190 |
| COc1cc2ccccc2cc1C(=O)Nc1ccc(Cl)cc1O | > 100000 |
| O=C(Nc1ccc(Cl)cc1)c1cc2ccccc2cc1O | 2350 |

Next, values leading:

| GI50 [nM] | Compound |
| --- | --- |
| 23500 | COc1cc2ccccc2cc1C(=O)Nc1ccc(Cl)cc1OC(=O)c1cc2ccccc2cc1OC |
| 1300 | Cl.NCCCOc1cc2ccccc2cc1C(=O)Nc1ccc(Cl)cc1OC(=O)c1cc2ccccc2cc1OCCCN |

Tested on: not listed separately
Experiment: Half life in PBS buffer at pH 6.98 by RP-HPLC method
Type: ADME
Conditions: not given
In short: as §2

| half-life [h] | Compound |
| --- | --- |
| 0.628 | Cl.NCCCOc1cc2ccccc2cc1C(=O)Nc1ccc(Cl)cc1OC(=O)c1cc2ccccc2cc1OCCCN |

Tested on: not listed separately
Experiment: Half life in Dulbecco's Modified eagle medium at pH 7.7 containing 10% fetal bovine serum
Type: ADME
Conditions: cattle, Dulbecco's Modified Eagle medium with 10% fetal bovine serum
In short: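 Compound incubated at 37 °C in DMEM with 10% FBS. At set times an aliquot was mixed with 9 volumes of acetonitrile to precipitate protein, and the supernatant was analysed by RP-HPLC with UV detection at 254 nm against an internal standard.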

| half-life [h] | Compound |
| --- | --- |
| 20 | COc1cc2ccccc2cc1C(=O)Nc1ccc(Cl)cc1OC(=O)c1cc2ccccc2cc1OC |
| < 0.0833 | Cl.NCCCOc1cc2ccccc2cc1C(=O)Nc1ccc(Cl)cc1OC(=O)c1cc2ccccc2cc1OCCCN |

Tested on: not listed separately
Experiment: Retention time of the compound by HPLC method
Type: physicochemical
Conditions: not given

| Retention_time [min] | Compound |
| --- | --- |
| 12.2 | Cl.NCCCOc1cc2ccccc2cc1C(=O)NCCCOc1cc2ccccc2cc1C(=O)Nc1ccc(Cl)cc1O |

Tested on: MDA-MB-468
Experiment: Growth inhibition of human MDA-MB-468 cells after 72 hrs by MTT assay
Type: functional
Conditions: MDA-MB-468, 72 h
In short: as §1

| Compound | GI50 [nM] |
| --- | --- |
| Cl.NCCCOc1cc2ccccc2cc1C(=O)NCCCOc1cc2ccccc2cc1C(=O)Nc1ccc(Cl)cc1O | 220 |
| NCCCOc1cc2ccccc2cc1C(=O)Nc1ccc(Cl)cc1O | 1200 |
| COc1cc2ccccc2cc1C(=O)Nc1ccc(Cl)cc1O | > 100000 |
| O=C(Nc1ccc(Cl)cc1)c1cc2ccccc2cc1O | 1460 |

Second part, the molecule after the results:

| GI50 [nM] | Compound |
| --- | --- |
| 8110 | COc1cc2ccccc2cc1C(=O)Nc1ccc(Cl)cc1OC(=O)c1cc2ccccc2cc1OC |
| 330 | Cl.NCCCOc1cc2ccccc2cc1C(=O)Nc1ccc(Cl)cc1OC(=O)c1cc2ccccc2cc1OCCCN |
